Shown are actives, neighbours in structure and some others; about 1.5% of the full set was active somewhere.
NSD2 HMT inh – NSD2 (human) methyltransferase inhibition | inhibition, % at 12.5 µM | NSD2 peptide methylation, AlphaScreen, 120 min | 310,000 tested, 0.54% active
CASP6 VEID inh – inhibitors of human caspase-6; inhibition, % at 12.5 µM; AID 686996; 350,000 tested, 0.53% active; purified caspase-6, Z-VEID-R110 cleavage fluorescence;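 active = mean inhibition across replicates at least about 35%, with every replicate also reaching that limit, limit read from the data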;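 also: 0% = median of neutral control wells and 100% = no fluorescence left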
Target sequence (P55212 24-179 limits assumed): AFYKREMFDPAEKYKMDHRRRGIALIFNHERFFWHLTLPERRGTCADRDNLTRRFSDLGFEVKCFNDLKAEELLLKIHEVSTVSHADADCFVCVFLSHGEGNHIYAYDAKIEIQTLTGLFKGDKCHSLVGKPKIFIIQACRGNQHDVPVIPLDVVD
Target sequence (P55212 194-293 limits assumed): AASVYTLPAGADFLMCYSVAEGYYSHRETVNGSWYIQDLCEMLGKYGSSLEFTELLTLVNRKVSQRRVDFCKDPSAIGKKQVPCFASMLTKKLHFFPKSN
DNMT1 inh – inhibitors of human DNMT1. DNMT1 molecular beacon, Hinp1I cleavage, fluorescence. inhibition (reported as % activation of signal), % at 10 µM. 360,000 tested, 0.83% active. AID 588458
NS3 helicase inh – inhibitors of Hepatitis C virus NS3 helicase; inhibition, % at 10.9 µM; 290,000 tested, 0.56% active; AID 1800; NS3 helicase DNA unwinding, Cy5 molecular beacon fluorescence;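 active = inhibition above the mean of all tested compounds plus 3 SD, set per campaign, cut at about 35% in these data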;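 also: 0% = DMSO wells and 100% = thioflavine S control wells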
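System: HCV NS3 helicase fragment; control set: DMSO and thioflavine S; technique: Cy5 fluorescence at 0 and 60 min, beacon hairpin quenching; reagent: beacon DNA duplex substrate plus ATP; replicates: singlicate; schedule: 1 h reaction at 25 °C, ATP-initiated; medium: MOPS buffer pH 6.5 with MgCl2, DTT, Tween20, BSA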
NS3 helicase cf – HCV NS3 helicase inhibition, confirmation assay. shares compounds with NS3 helicase inh. NS3 helicase DNA unwinding, Cy5 molecular beacon fluorescence. inhibition, % at 10.9 µM. 1,600 tested, 31% active. AID 1943;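 active = inhibition above the mean of all tested compounds plus 3 SD, cutoff set per campaign, cut at about 36% in these data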
FID counter trip – intercalator displacement, NS3 helicase counter-screen. shares compounds with NS3 helicase inh. DNA fluorescent intercalator displacement, fluorescence. inhibition, % at 7.9 µM. 1,600 tested, 4% active. AID 1945; in the data active = inhibition above about 37%;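 also: 0% = vehicle and 100% = reference compound; higher means more displacement of ethidium bromide from the DNA hairpin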
* hit, by the source's call. Rule as the data show it, unless noted: active = inhibition above about 50%; inactive = the rest.

For Cc1cc(N)n(-c2ccc(C)c(C)c2)n1 the results were NSD2 HMT inh -2, CASP6 VEID inh -1, DNMT1 inh -3 and NS3 helicase inh -3.
Screening CC(C)CC#Cc1ccc2c(c1)O[C@@H](CN(C)C(=O)C1CCCCC1)[C@H](C)CN([C@H](C)CO)S2(=O)=O returned CASP6 VEID inh 3.
COC(=O)c1ccc(NC(=O)c2ccc(NS(=O)(=O)c3cccc4cccnc34)cc2)cc1 was read as NSD2 HMT inh 0, DNMT1 inh -6 and NS3 helicase inh -14.
`CC(C)CC#Cc1cnc2c(c1)C(=O)N([C@@H](C)CO)C[C@H](C)[C@H](CN(C)C(=O)c1cccnc1)O2` gave CASP6 VEID inh -1.
`Cc1ccc(NC(=O)CN2C(=O)S/C(=C/c3ccc(-c4cccc(C(=O)O)c4)o3)C2=O)cc1` gave NSD2 HMT inh 0, DNMT1 inh 56* and NS3 helicase inh 21.
CNC(C)C#Cc1ccc2sc3cccc(OC)c3c(=O)c2c1 (stereo not drawn) was read as CASP6 VEID inh 1, DNMT1 inh -11, NS3 helicase inh 39*, NS3 helicase cf 19 and FID counter trip 7.
Cc1ccc(NC(=O)c2sc(C)nc2C)c(C)c1 was read as NSD2 HMT inh -2, CASP6 VEID inh 51*, DNMT1 inh 1 and NS3 helicase inh -4.
Screening Oc1ccc(-c2cn3c(n2)SCC3)cc1 returned NSD2 HMT inh 1, DNMT1 inh 0 and NS3 helicase inh 6.
For O=C(NC(Cc1ccccc1)C(=O)N1CCN(c2ccccn2)CC1)c1ccco1 (stereo not drawn) the results were NSD2 HMT inh -1, DNMT1 inh -4, NS3 helicase inh 49*, NS3 helicase cf -11 and FID counter trip -17.
`CN(C)CC(=O)N[C@@H]1CC[C@H](CCNC(=O)C2CCCC2)O[C@H]1CO` gave CASP6 VEID inh -36.
CCOc1ccccc1-n1nnnc1SCC(=O)NC(=O)Cc1ccccc1 was read as NSD2 HMT inh -1, CASP6 VEID inh -1 and DNMT1 inh 0.
C/C(=N\NC(=O)c1cc(-c2cccc([N+](=O)[O-])c2)n[nH]1)c1ccccc1O was read as NSD2 HMT inh -1, DNMT1 inh 60* and NS3 helicase inh 3.
For COc1ccccc1NC(=O)c1cccc(S(=O)(=O)N2CCOCC2)c1 the results were NSD2 HMT inh -5, DNMT1 inh -3 and NS3 helicase inh -4.
`CCCNC(=O)N1C[C@@H](O)COC[C@@H]2O[C@H](CC(=O)NCc3ccc(Cl)c(Cl)c3)CC[C@H]21` gave CASP6 VEID inh 0.
CC(C)CN=Cc1c(O)c([N+](=O)[O-])cc2oc3c(c12)CCCC3 was read as NSD2 HMT inh 4, DNMT1 inh -2, NS3 helicase inh 46*, NS3 helicase cf 12 and FID counter trip 63*.
For Cn1c2ccccc2c2cc(/C=N/NC(=O)c3cc(O)ccc3O)ccc21 the results were NSD2 HMT inh -1, CASP6 VEID inh 48*, DNMT1 inh 46, NS3 helicase inh 69*, NS3 helicase cf 24 and FID counter trip 12.
O=[N+]([O-])c1cc(CN2CCCC2)c2cccnc2c1O was read as DNMT1 inh -9 and NS3 helicase inh 25.
For Cc1ccc(C(=O)c2c(C)oc3c2C(=O)C(=O)c2ccccc2-3)cc1 the results were NSD2 HMT inh 14, DNMT1 inh 52*, NS3 helicase inh 36*, NS3 helicase cf -9 and FID counter trip -7.
COc1ccccc1C(=O)NC(=O)CSc1nnc2ccccn12 was read as NSD2 HMT inh 0, CASP6 VEID inh 3 and DNMT1 inh 1.
CCCCSCc1ccc(C(=O)O)o1 was read as NSD2 HMT inh 0, DNMT1 inh -10 and NS3 helicase inh -1.
Screening Cc1nnc(NC(=O)CSc2nnc(Cc3cccn3C)n2CCc2ccccc2)s1 returned NSD2 HMT inh 0, CASP6 VEID inh 6, DNMT1 inh 0 and NS3 helicase inh 17.
`CC(C)c1ccc(SCc2noc(C(=O)NCC3CCCO3)c2C(=O)O)cc1` (stereo not drawn) gave CASP6 VEID inh 0, DNMT1 inh 1, NS3 helicase inh 41*, NS3 helicase cf 36 and FID counter trip -19.
For COc1ccccc1CN(C)C(=O)CN1CCN(CC(=O)Nc2ccccc2Cl)CC1 the results were NSD2 HMT inh 1, CASP6 VEID inh 36* and DNMT1 inh -3.
For Cc1ccc(S(=O)(=O)Nc2ccc3c(c2)C(=O)N([C@H](C)CO)C[C@@H](C)[C@@H](CN(C)C)O3)cc1 the results were CASP6 VEID inh -1.
O=[N+]([O-])c1cc2oc3c(c2c(C=NCc2ccccc2)c1O)CCCC3 was read as NSD2 HMT inh 0, DNMT1 inh 1, NS3 helicase inh 51*, NS3 helicase cf 75* and FID counter trip 69*.
`O=C(CSc1nnc(-c2ccco2)c(-c2ccco2)n1)c1ccccc1` gave NSD2 HMT inh 4, CASP6 VEID inh 6, DNMT1 inh 85*, NS3 helicase inh 41*, NS3 helicase cf 91* and FID counter trip 45*.
CC(=O)C1CCC2C3CCC4=CC(=O)C=CC4(C)C3C(=O)CC12C (stereo not drawn) was read as NSD2 HMT inh 16, CASP6 VEID inh 0 and DNMT1 inh 0.
Screening COc1ccc(NC(=O)N[C@H]2CC[C@@H](CCNC(=O)c3cc(Cl)cc(Cl)c3)O[C@@H]2CO)cc1 returned CASP6 VEID inh -1.
For Cc1cc(F)ccc1S(=O)(=O)Nc1ncnc2sc3c(c12)CCC3 the results were NSD2 HMT inh -3, DNMT1 inh 1, NS3 helicase inh 39*, NS3 helicase cf 14 and FID counter trip -12.
For O=C(O)c1ccccc1N1C(=O)C2C3c4ccccc4C(Br)(c4ccccc43)C2C1=O (stereo not drawn) the results were NSD2 HMT inh -3, CASP6 VEID inh 2, DNMT1 inh -1, NS3 helicase inh 40*, NS3 helicase cf 42* and FID counter trip -21.
`Cc1c(C(=O)Nc2ccccc2)cn2c(nc3ccccc32)c1C#N` gave NSD2 HMT inh 13, CASP6 VEID inh -2, DNMT1 inh 24 and NS3 helicase inh 7.
For Cc1cccn2c(=O)c3cc(C(=O)NC4CCCC4)c(=N)n(C4CCCCC4)c3nc12 the results were NSD2 HMT inh 45, CASP6 VEID inh -1, DNMT1 inh 2, NS3 helicase inh 40*, NS3 helicase cf -14 and FID counter trip 18.

From PubChem BioAssay
